Results on 17 compounds are retold here after ChEMBL document CHEMBL1828603, “Synthesis, antimicrobial activity and possible mechanism of action of 9-bromo-substituted indolizinoquinoline-5,12-dione derivatives” (2011).

What all share (type): functional
Assay [1] relates to Staphylococcus aureus. The assay is described as follows: Antimicrobial activity against Staphylococcus aureus ATCC 25923 by broth microdilution method. In a few lines:
(§1)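 Two-fold broth microdilution in Mueller-Hinton broth. Compound in DMSO added to bacterial culture at 5 × 10^5 cells/ml, starting at 64 µg/ml, then serially doubled down. Incubated at 37 °C overnight and read as OD600. MIC taken as the minimum inhibitory concentration, obtained in at least two independent experiments.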
In general terms: In broth dilution the organism is exposed to a series of concentrations in liquid medium.

The next assay concerns Enterococcus faecalis. The assay is described as follows: Antimicrobial activity against Enterococcus faecalis ATCC 29212 by broth microdilution method. An outline of the steps: as §1
The next assay has as its system Candida albicans. Description: Antifungal activity against Candida albicans ATCC 10231 by broth microdilution method.
In another assay the test system is Pseudomonas aeruginosa. Description: Antimicrobial activity against Pseudomonas aeruginosa ATCC 27853 by broth microdilution method. In a few lines: as §1
In assay [2] the test system is Staphylococcus aureus. The assay is described as follows: Antimicrobial activity against methicillin-resistant Staphylococcus aureus ATCC 43300 by broth microdilution method. In a few lines: (§2)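 Two-fold serial dilution in Mueller-Hinton broth, starting at 64 µg/ml. Compound was added as a DMSO solution to bacterial culture at 5 × 10^5 cells/ml, then double-diluted. Plates were incubated overnight at 37 °C and OD600 was read. MIC was taken from at least two independent experiments.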

In another assay the test system is Escherichia coli. The assay is described as follows: Antimicrobial activity against Escherichia coli ATCC 25922 by broth microdilution method. In a few lines:
as §1

Assay [3] has as its system Staphylococcus epidermidis. Description: Antimicrobial activity against Staphylococcus epidermidis ATCC 12228 by broth microdilution method. In a few lines: as §1
For assay [4], the system named is Salmonella enterica subsp. enterica serovar Paratyphi B. The assay is described as follows: Antimicrobial activity against Salmonella paratyphi B CMCC 50094 by broth microdilution method. In a few lines:
as §2

The subject of a further assay is Streptococcus. Description: Antimicrobial activity against hemolytic Streptococcus Group B CMCC 32210 by broth microdilution method. An outline of the steps: as §1

Molecules are shown by their SMILES. Values after ≈ are worked out from the molar mass of the structure shown.

For orientation: MIC means the least concentration at which growth counts as inhibited. Lower therefore signals a more susceptible organism. Consider `O=C1c2cccnc2C(=O)c2c1c(C(=O)OCCN1CCOCC1)c1ccc(Br)cn21`, for which the MIC in the assay with Staphylococcus aureus [1] is 0.25 µg/mL (≈ 0.516 µM); in the assay on Enterococcus faecalis, 0.13 µg/mL (≈ 0.268 µM); against Candida albicans, above 64 µg/mL; with Pseudomonas aeruginosa, above 64 µg/mL; against Staphylococcus aureus [2], 0.25 µg/mL (≈ 0.516 µM); against Escherichia coli it was 32 µg/mL (≈ 66.1 µM). In addition, the MIC in [3] was 0.25 µg/mL (≈ 0.516 µM); in [4], above 64 µg/mL; against Streptococcus, 0.063 µg/mL (≈ 0.13 µM).

As for `O=C1c2cccnc2C(=O)c2c1c(C(=O)NCCCN1CCCC1)c1ccc(Br)cn21`, the MIC is 8 µg/mL (≈ 16.6 µM) in the assay on Staphylococcus aureus [1]; 4 µg/mL (≈ 8.31 µM) with Enterococcus faecalis; above 64 µg/mL with Candida albicans; above 64 µg/mL in the assay on Pseudomonas aeruginosa; 4 µg/mL (≈ 8.31 µM) against Staphylococcus aureus [2]; above 64 µg/mL in the assay with Escherichia coli. The figures for the MIC (in assay [3]; in [4]; in the assay with Streptococcus) were 4 µg/mL (≈ 8.31 µM), above 64 µg/mL and 1 µg/mL (≈ 2.08 µM), respectively.

Turning to `CN1CCN(C(=O)c2c3c(n4cc(Br)ccc24)C(=O)c2ncccc2C3=O)CC1`, the MIC was 16 µg/mL (≈ 35.3 µM) in the assay with Staphylococcus aureus [1]; above 64 µg/mL against Enterococcus faecalis; above 64 µg/mL in the assay on Candida albicans; above 64 µg/mL against Pseudomonas aeruginosa; 32 µg/mL (≈ 70.6 µM) in the assay on Staphylococcus aureus [2]; above 64 µg/mL in the assay on Escherichia coli. Also, the MIC is 32 µg/mL (≈ 70.6 µM) in assay [3], above 64 µg/mL in [4] and 8 µg/mL (≈ 17.6 µM) against Streptococcus.

In the case of `CCN(CC)C(=O)c1c2c(n3cc(Br)ccc13)C(=O)c1ncccc1C2=O`, the MIC in the assay on Staphylococcus aureus [1] was 8 µg/mL (≈ 18.8 µM); in the assay on Enterococcus faecalis, 16 µg/mL (≈ 37.5 µM); in the assay with Candida albicans it was above 64 µg/mL; in the assay with Pseudomonas aeruginosa, above 64 µg/mL; in the assay with Staphylococcus aureus [2], 16 µg/mL (≈ 37.5 µM); against Escherichia coli, above 64 µg/mL. The MIC in assay [3] is 16 µg/mL (≈ 37.5 µM); in assay [4], above 64 µg/mL; with Streptococcus it was 8 µg/mL (≈ 18.8 µM).

Consider `CN(C)CCNC(=O)c1c2c(n3cc(Br)ccc13)C(=O)c1ncccc1C2=O`, for which the MIC against Staphylococcus aureus [1] is 4 µg/mL (≈ 9.06 µM); with Enterococcus faecalis, 1 µg/mL (≈ 2.27 µM); against Candida albicans, above 64 µg/mL; with Pseudomonas aeruginosa, above 64 µg/mL; against Staphylococcus aureus [2] it was 4 µg/mL (≈ 9.06 µM); with Escherichia coli, above 64 µg/mL. In addition, the MIC is 2 µg/mL (≈ 4.53 µM) in assay [3], above 64 µg/mL in assay [4] and 0.5 µg/mL (≈ 1.13 µM) with Streptococcus.

Regarding `O=C1c2cccnc2C(=O)c2c1c(C(=O)N1CCOCC1)c1ccc(Br)cn21`, the MIC with Staphylococcus aureus [1] is 16 µg/mL (≈ 36.3 µM); against Enterococcus faecalis it was above 64 µg/mL; in the assay on Candida albicans it was above 64 µg/mL; in the assay on Pseudomonas aeruginosa, above 64 µg/mL; against Staphylococcus aureus [2], 64 µg/mL (≈ 145 µM); against Escherichia coli, above 64 µg/mL. Further, the MIC in assay [3] is 32 µg/mL (≈ 72.7 µM); in assay [4] it was above 64 µg/mL; with Streptococcus, 16 µg/mL (≈ 36.3 µM).

For `O=C1c2cccnc2C(=O)c2c1c(C(=O)NCCN1CCCC1)c1ccc(Br)cn21`, the MIC against Staphylococcus aureus [1] is 4 µg/mL (≈ 8.56 µM); with Enterococcus faecalis, 2 µg/mL (≈ 4.28 µM); against Candida albicans, above 64 µg/mL; against Pseudomonas aeruginosa it was above 64 µg/mL; in the assay on Staphylococcus aureus [2], 4 µg/mL (≈ 8.56 µM); with Escherichia coli, above 64 µg/mL. Moreover, the MIC in [3] was 1 µg/mL (≈ 2.14 µM); in assay [4], above 64 µg/mL; in the assay on Streptococcus, 0.5 µg/mL (≈ 1.07 µM).

With `O=C1c2cccnc2C(=O)c2c1c(C(=O)NCCN1CCCCC1)c1ccc(Br)cn21`, the MIC against Staphylococcus aureus [1] was 1 µg/mL (≈ 2.08 µM); against Enterococcus faecalis, 2 µg/mL (≈ 4.15 µM); against Candida albicans, above 64 µg/mL; in the assay on Pseudomonas aeruginosa it was 64 µg/mL (≈ 133 µM); in the assay on Staphylococcus aureus [2], 2 µg/mL (≈ 4.15 µM); against Escherichia coli it was 64 µg/mL (≈ 133 µM). The MIC stood at 1 µg/mL (≈ 2.08 µM) in assay [3], 64 µg/mL (≈ 133 µM) in assay [4] and 0.5 µg/mL (≈ 1.04 µM) in the assay with Streptococcus.

Regarding `O=C1c2cccnc2C(=O)c2c1c(C(=O)N1CCCC1)c1ccc(Br)cn21`, the MIC is 8 µg/mL (≈ 18.9 µM) in the assay on Staphylococcus aureus [1]; above 64 µg/mL against Enterococcus faecalis; above 64 µg/mL in the assay on Candida albicans; above 64 µg/mL with Pseudomonas aeruginosa; 64 µg/mL (≈ 151 µM) in the assay with Staphylococcus aureus [2]; above 64 µg/mL with Escherichia coli. Further, the MIC in assay [3] is 32 µg/mL (≈ 75.4 µM); in assay [4], above 64 µg/mL; with Streptococcus it was 16 µg/mL (≈ 37.7 µM).

As to `O=C1c2cccnc2C(=O)c2c1c(C(=O)NCCCN1CCCCC1)c1ccc(Br)cn21`, the MIC with Staphylococcus aureus [1] was 2 µg/mL (≈ 4.04 µM); in the assay on Enterococcus faecalis, 2 µg/mL (≈ 4.04 µM); in the assay with Candida albicans, above 64 µg/mL; in the assay on Pseudomonas aeruginosa, above 64 µg/mL; against Staphylococcus aureus [2], 4 µg/mL (≈ 8.07 µM); in the assay with Escherichia coli, above 64 µg/mL. In addition, the MIC in assay [3] is 8 µg/mL (≈ 16.1 µM); in assay [4], above 64 µg/mL; in the assay on Streptococcus it was 1 µg/mL (≈ 2.02 µM).

Consider `CN(C)CCCNC(=O)c1c2c(n3cc(Br)ccc13)C(=O)c1ncccc1C2=O`, for which the MIC against Staphylococcus aureus [1] is 4 µg/mL (≈ 8.79 µM); with Enterococcus faecalis, 4 µg/mL (≈ 8.79 µM); against Candida albicans, above 64 µg/mL; against Pseudomonas aeruginosa it was above 64 µg/mL; against Staphylococcus aureus [2], 4 µg/mL (≈ 8.79 µM); in the assay on Escherichia coli, above 64 µg/mL. Also, the MIC is 8 µg/mL (≈ 17.6 µM) in assay [3], above 64 µg/mL in [4] and 1 µg/mL (≈ 2.2 µM) against Streptococcus.

For `CC1(C)S[C@@H]2[C@H](NC(=O)Cc3ccccc3)C(=O)N2[C@H]1C(=O)O` [PENICILLIN G], the MIC in the assay on Staphylococcus aureus [1] is below 0.031 µg/mL; against Enterococcus faecalis, 2 µg/mL (≈ 5.98 µM); in the assay with Pseudomonas aeruginosa, above 64 µg/mL; against Staphylococcus aureus [2], above 64 µg/mL; in the assay with Escherichia coli, 64 µg/mL (≈ 191 µM); in assay [3] it was 16 µg/mL (≈ 47.8 µM). For the same compound, the MIC was 2 µg/mL (≈ 5.98 µM) in [4] and below 0.031 µg/mL in the assay on Streptococcus.

With `O=C1c2cccnc2C(=O)c2c1c(C(=O)OCCN1CCCCC1)c1ccc(Br)cn21`, the MIC against Staphylococcus aureus [1] was 0.063 µg/mL (≈ 0.131 µM); in the assay on Enterococcus faecalis it was 0.031 µg/mL (≈ 0.0643 µM); in the assay with Candida albicans, above 64 µg/mL; against Pseudomonas aeruginosa, above 64 µg/mL; in the assay on Staphylococcus aureus [2], 0.5 µg/mL (≈ 1.04 µM); with Escherichia coli, 4 µg/mL (≈ 8.29 µM). In addition, the MIC in assay [3] was determined as 0.063 µg/mL (≈ 0.131 µM); in assay [4] it was 16 µg/mL (≈ 33.2 µM); with Streptococcus, 0.031 µg/mL (≈ 0.0643 µM).

Take `O=C1c2cccnc2C(=O)c2c1c(C(=O)NCCCN1CCOCC1)c1ccc(Br)cn21`: the MIC with Staphylococcus aureus [1] is 8 µg/mL (≈ 16.1 µM); against Enterococcus faecalis, 4 µg/mL (≈ 8.04 µM); with Candida albicans, above 64 µg/mL; with Pseudomonas aeruginosa it was above 64 µg/mL; with Staphylococcus aureus [2] it was 4 µg/mL (≈ 8.04 µM); against Escherichia coli, above 64 µg/mL. Moreover, the MIC in assay [3] was 4 µg/mL (≈ 8.04 µM); in assay [4] it was above 64 µg/mL; in the assay on Streptococcus, 1 µg/mL (≈ 2.01 µM).

Take `O=C1c2cccnc2C(=O)c2c1c(C(=O)N1CCSCC1)c1ccc(Br)cn21`: the MIC is above 64 µg/mL in the assay on Staphylococcus aureus [1]; above 64 µg/mL in the assay with Enterococcus faecalis; above 64 µg/mL with Candida albicans; above 64 µg/mL in the assay with Pseudomonas aeruginosa; 64 µg/mL (≈ 140 µM) in the assay with Staphylococcus aureus [2]; above 64 µg/mL in the assay with Escherichia coli. Also, the values for the MIC (in assay [3]; in assay [4]; in the assay with Streptococcus) were above 64 µg/mL, above 64 µg/mL and 64 µg/mL (≈ 140 µM), respectively.

With `CCN(CC)CCNC(=O)c1c2c(n3cc(Br)ccc13)C(=O)c1ncccc1C2=O`, the MIC in the assay on Staphylococcus aureus [1] was 4 µg/mL (≈ 8.52 µM); in the assay with Enterococcus faecalis, 4 µg/mL (≈ 8.52 µM); in the assay with Candida albicans, above 64 µg/mL; against Pseudomonas aeruginosa, above 64 µg/mL; in the assay on Staphylococcus aureus [2], 4 µg/mL (≈ 8.52 µM); in the assay with Escherichia coli, above 64 µg/mL. The MIC in assay [3] is 2 µg/mL (≈ 4.26 µM); in assay [4], above 64 µg/mL; in the assay on Streptococcus, 0.5 µg/mL (≈ 1.07 µM).

On to `CC(=O)N1CCN(C(=O)c2c3c(n4cc(Br)ccc24)C(=O)c2ncccc2C3=O)CC1`, for which the MIC with Staphylococcus aureus [1] is 64 µg/mL (≈ 133 µM); in the assay with Enterococcus faecalis it was above 64 µg/mL; in the assay with Candida albicans it was above 64 µg/mL; against Pseudomonas aeruginosa, above 64 µg/mL; in the assay with Staphylococcus aureus [2], above 64 µg/mL; in the assay with Escherichia coli, above 64 µg/mL. In addition, the values for the MIC (in [3]; in assay [4]; in the assay on Streptococcus) were above 64 µg/mL, above 64 µg/mL and 16 µg/mL (≈ 33.2 µM), respectively.
